Reference: ChEMBL document CHEMBL1132153, “Antitumor agents. 196. Substituted 2-thienyl-1,8-naphthyridin-4-ones: their synthesis, cytotoxicity, and inhibition of tubulin polymerization” (J Med Chem, 1999)

Experiments:
HL-60 [1] = test: In vitro growth inhibition of HL-60 (TB) leukemia cell line.; assay type: functional; conditions: Homo sapiens
Procedure, shortened: (§1)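 Human leukemia HL-60(TB) cells exposed to compound in vitro. The read-out is log GI50 in molar units, defined as the log concentration that reduced cell growth to 50% of the level in untreated controls.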

MDA-MB-435 = test: In vitro growth inhibition of MDA-MB-435 breast cancer cell line.; assay type: functional; conditions: Homo sapiens
MDA-N = test: In vitro growth inhibition of MDA-N breast cancer cell line.; assay type: functional; conditions: Homo sapiens
OVCAR-3 = test: In vitro growth inhibition of OVCAR-3 ovarian cancer cell line.; assay type: functional; conditions: Homo sapiens
NCI-H23 = test: In vitro growth inhibition of NCI-H23 non small cell lung cancer cell line.; assay type: functional; conditions: Homo sapiens
RXF 393 = test: In vitro growth inhibition of RXF-393 renal cancer cell line.; assay type: functional; conditions: Homo sapiens
SK-MEL-5 = test: In vitro growth inhibition of SK-MEL-5 melanoma cell line.; assay type: functional; conditions: Homo sapiens
SW-620 = test: In vitro growth inhibition of SW-620 colon cancer cell line.; assay type: functional; conditions: Homo sapiens
U-251 = test: In vitro growth inhibition of U251 CNS cancer cell line.; assay type: functional; conditions: Homo sapiens
PC-3 = test: In vitro growth inhibition of PC-3 prostate cancer cell line.; assay type: functional; conditions: Homo sapiens
Tubulin [2] = target: T1, Tubulin (Bos taurus, UniProt Q6B856+Q862L2+Q862F3); test: Inhibition of tubulin polymerization (ITP); assay type: functional
Procedure, shortened: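 Polymerization of electrophoretically homogeneous bovine brain tubulin at 12 µM, run with a range of inhibitor concentrations. IC50 is the concentration inhibiting polymerization by 50%, reported ± SD.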

A549 = test: In vitro cytotoxicity against A-549 human lung cancer cells; assay type: functional; conditions: read-out: ED50 (the source's name)
Procedure, shortened: (§2)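 Panel of human tumor lines: KB nasopharyngeal epidermoid, A-549 lung, HCT-8 ileocecal, CAKI-1 renal, MCF-7 breast, SKMEL-2 melanoma. Growth measured by SRB assay and compared with untreated cells.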

CAKI-1 = test: In vitro cytotoxicity against CAKI-1 human renal cancer cells; assay type: functional; conditions: read-out: ED50 (the source's name); procedure, shortened: as §2
HCT-8 = test: In vitro cytotoxicity against HCT-8 human ileocecal cancer cells; assay type: functional; conditions: read-out: ED50 (the source's name); procedure, shortened: as §2
KB [3] = test: In vitro cytotoxicity against KB human epidermoid carcinoma of the nasopharynx; assay type: functional; conditions: read-out: ED50 (the source's name); procedure, shortened: as §2
MCF7 = test: In vitro cytotoxicity against MCF-7 human breast cancer cells; assay type: functional; conditions: read-out: ED50 (the source's name); procedure, shortened: as §2
SK-MEL-2 [4] = test: In vitro cytotoxicity against SKMEL-2 human melanoma cancer cells; assay type: functional; conditions: read-out: ED50 (the source's name); procedure, shortened: as §2
Tubulin [5] = target: T1, Tubulin; test: Concentration inhibiting tubulin polymerization (ITP); assay type: functional
Tubulin (Bos taurus) [6] = target: T2, Tubulin (Bos taurus) (UniProt Q6B856+Q862L2+Q862F3); test: Concentration inhibiting [3H]-colchicine binding to tubulin; assay type: protein assay; conditions: concentration not given here
Procedure, shortened: (§3)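 Inhibition of [³H]colchicine binding to electrophoretically homogeneous bovine brain tubulin (1 µM). [³H]colchicine and inhibitor each at 5 µM. Result given as % inhibition.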

Tubulin (Bos taurus) [7] = target: T2, Tubulin (Bos taurus); test: Concentration inhibiting [3H]colchicine binding to tubulin, at a concentration of 5 uM; assay type: protein assay; procedure, shortened: as §3
SK-MEL-2 [8] = test: In vitro cytotoxicity against SKMEL-2 human melanoma cancer; assay type: functional; conditions: read-out: ED50 (the source's name); procedure, shortened: as §2
KB [9] = test: In vitro cytotoxicity against KB-Vin cancer cell line.; assay type: functional; conditions: Homo sapiens, read-out: ED50 (the source's name)
KB [10] = test: In vitro cytotoxicity against KB-Vin cancer cell line; assay type: functional; conditions: Homo sapiens, read-out: ED50 (the source's name)
HL-60 [11] = test: In vitro growth inhibition of HL-60 (TB) leukemia cell line; assay type: functional; conditions: Homo sapiens; procedure, shortened: as §1

Compound | GI50 (HL-60 [1]) [nM] | GI50 (MDA-MB-435) [nM] | GI50 (MDA-N) [nM] | GI50 (OVCAR-3) [nM] | GI50 (NCI-H23) [nM] | GI50 (RXF 393) [nM] | GI50 (SK-MEL-5) [nM] | GI50 (SW-620) [nM] | GI50 (U-251) [nM] | GI50 (PC-3) [nM] | IC50 (Tubulin [2]) [nM] | EC50 (A549) [nM] | EC50 (CAKI-1) [nM] | EC50 (HCT-8) [nM] | EC50 (KB [3]) [nM] | EC50 (MCF7) [nM] | further results
Cc1ccc2c(O)cc(-c3ccc(C)s3)nc2n1 | 77.6 | 23.4 | 22.9 | 257 | 138 | 195 | 204 | 47.9 | 324 | 204 | 1700 | – | – | – | – | – | –
Cc1cnc2nc(-c3csc4ccccc34)cc(O)c2c1 | – | – | – | – | – | – | – | – | – | – | – | 56 | 134 | 57 | 27 | 125 | EC50 (SK-MEL-2 [4]): 135 nM; IC50 (Tubulin [5]): 910 nM; inhibition (Tubulin (Bos taurus) [6]): 26%
Cc1ccnc2nc(-c3csc4ccccc34)cc(O)c12 | – | – | – | – | – | – | – | – | – | – | – | 200 | > 250 | – | 40 | 250 | IC50 (Tubulin [5]): 1200 nM; inhibition (Tubulin (Bos taurus) [6]): 22%
Cc1ccc2c(O)cc(-c3csc4ccccc34)nc2n1 | < 10 | < 10 | < 10 | < 10 | 21.9 | < 10 | < 10 | < 10 | – | – | – | – | – | – | – | – | IC50 (Tubulin [5]): 370 nM; inhibition (Tubulin (Bos taurus) [7]): 65%
Cc1cnc2nc(-c3ccc(C)s3)cc(O)c2c1 | – | – | – | – | – | – | – | – | – | – | 2700 | 1300 | 1250 | 900 | 1100 | 1100 | EC50 (SK-MEL-2 [8]): > 2500 nM; EC50 (KB [9]): 1100 nM
Cc1ccc2c(O)cc(-c3ccc(Br)s3)nc2n1 | – | – | – | – | – | – | – | – | – | – | – | > 3100 | – | > 800 | 800 | > 800 | EC50 (SK-MEL-2 [4]): > 10000 nM; IC50 (Tubulin [5]): 1500 nM; inhibition (Tubulin (Bos taurus) [7]): 19%; EC50 (KB [9]): 500 nM
Cc1ccc2c(O)cc(-c3sc4ccccc4c3C)nc2n1 | 18600 | 4790 | 17000 | 19500 | 19500 | 17000 | 14800 | 20000 | 38900 | 33100 | 13000 | – | – | – | – | – | –
Cc1ccc2c(O)cc(-c3sc(-c4ccccc4)cc3C)nc2n1 | 5500 | 3550 | 3890 | 21400 | 6030 | 36300 | 3390 | 10000 | – | – | 14000 | – | – | – | – | – | –
Cc1ccc2c(O)cc(-c3sccc3C)nc2n1 | 174 | 107 | 77.6 | 661 | 145 | 631 | 178 | 145 | 468 | 245 | 2800 | – | – | – | – | – | –
Cc1ccc2c(O)cc(-c3cc4ccccc4s3)nc2n1 | > 100000 | > 100000 | > 100000 | > 100000 | > 100000 | 51300 | > 100000 | > 100000 | > 100000 | > 100000 | > 40000 | – | – | – | – | – | –
Cc1ccc2c(O)cc(-c3ccco3)nc2n1 | – | – | – | – | – | – | – | – | – | – | 14000 | > 10000 | > 10000 | > 10000 | > 10000 | > 20000 | EC50 (SK-MEL-2 [4]): > 10000 nM
Cc1cnc2nc(-c3sccc3C)cc(O)c2c1 | – | 324 | 676 | 3800 | – | 4470 | 2040 | 4170 | 9120 | 5370 | 3800 | 2500 | > 5000 | 1000 | 1300 | 1100 | EC50 (KB [9]): 1900 nM
Cc1ccc2c(O)cc(-c3cccs3)nc2n1 | 2690 | 2000 | 1860 | 30900 | 4370 | 11200 | 6030 | 2950 | 17000 | 9330 | 6000 | > 6300 | – | – | 6300 | > 1600 | EC50 (KB [10]): 9500 nM
Cc1cc(C)c2c(O)cc(-c3csc4ccccc34)nc2n1 | – | – | – | – | – | – | – | – | – | – | – | 300 | > 500 | – | 120 | 500 | IC50 (Tubulin [5]): 780 nM; inhibition (Tubulin (Bos taurus) [6]): 26%
Cc1ccc2c(O)cc(-c3cccnc3)nc2n1 | – | – | – | – | – | – | – | – | – | – | 7700 | 4600 | 5000 | 2100 | 3000 | 1200 | EC50 (KB [10]): 2500 nM; EC50 (SK-MEL-2 [8]): > 10000 nM
Cc1ccc2c(O)cc(-c3ccsc3)nc2n1 | – | 490 | 363 | 5130 | 1860 | 3240 | 2570 | 1000 | 3890 | 3090 | 7000 | > 6300 | – | > 3100 | 6300 | > 3100 | GI50 (HL-60 [11]): 2190 nM
Cc1ccc2c(O)cc(-c3ccc(Cl)s3)nc2n1 | 204 | 380 | 186 | 2040 | 1000 | 2040 | 380 | – | 1200 | 1580 | 1700 | – | – | – | – | – | –
Cc1ccc2c(O)cc(-c3cc(C)sc3C)nc2n1 | 1550 | 372 | 631 | 2820 | 1230 | 1910 | 661 | 1410 | 3470 | 2240 | 4800 | – | – | – | – | – | –
